ChEMBL document CHEMBL4732111, “A greener protocol for the synthesis of phosphorochalcogenoates: Antioxidant and free radical scavenging activities” (Eur J Med Chem, 2021)

Assays:
[1] = test system: Brain; assay: Antioxidant activity in Swiss mouse brain cerebral tissue assessed as inhibition of SNP-induced lipid peroxidation by measuring TBARS level at 50 uM incubated for 1 hr relative to control; type: functional, tissue-based; set-up: scale not given: the % may be the effect or the level left
Summary of the method: (§1)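 Whole brain of male adult Swiss mice homogenized in cold 50 mM Tris-HCl pH 7.4 (1/5 w/v) and spun 2400 g, 10 min, 4 °C; supernatant S1 used. Peroxidation induced with sodium nitroprusside in the presence of compound. Then SDS 8.1%, TBA 0.8% and acetic acid/HCl pH 3.4 added, heated 95 °C for 2 h; MDA measured as marker. Trolox 10 µM as positive control. n = 3; one-way ANOVA with Tukey versus induced.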

[2] = test system: Brain; assay: Antioxidant activity in Swiss mouse brain cerebral tissue assessed as inhibition of SNP-induced lipid peroxidation by measuring TBARS level at 10 uM incubated for 1 hr relative to control; type: functional, tissue-based; set-up: scale not given: the % may be the effect or the level left; summary of the method: as §1
[3] = test system: Brain; assay: Antioxidant activity in Swiss mouse brain cerebral tissue assessed as inhibition of SNP-induced lipid peroxidation by measuring TBARS level at 100 uM incubated for 1 hr relative to control; type: functional, tissue-based; set-up: scale not given: the % may be the effect or the level left; summary of the method: as §1
[4] = test system: Brain; assay: Antioxidant activity in Swiss mouse brain cerebral tissue assessed as inhibition of SNP-induced lipid peroxidation by measuring TBARS level at 500 uM incubated for 1 hr relative to control; type: functional, tissue-based; set-up: scale not given: the % may be the effect or the level left; summary of the method: as §1
[5] = test system: Brain; assay: Antioxidant activity in Swiss mouse brain cerebral tissue assessed as inhibition of sodium azide-induced reactive species production by measuring fluorescence unit at 10 uM by DCHF-DA dye based spectrofluorimetric method (reference value: 139 +/- 26.8 U); type: functional
[6] = Antioxidant activity assessed as ferric ion reducing activity by measuring absorbance at 10 uM measured after 40 mins by FRAP assay (reference value: 0.11 +/- 0.02); type: functional
Summary of the method: (§2)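 Compounds at 10–500 µM mixed with FRAP reagent (FeCl3, triazine and sodium acetate buffer pH 3.2; 10:1:1). Incubated 40 min at 37 °C in the dark; absorbance reported. Vehicle and Trolox 10 µM as controls. Mean ± SEM, n = 3; one-way ANOVA with Tukey versus vehicle.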

[7] = Antioxidant activity assessed as ferric ion reducing activity by measuring absorbance at 50 uM measured after 40 mins by FRAP assay (reference value: 0.11 +/- 0.02); type: functional; summary of the method: as §2
[8] = Antioxidant activity assessed as ferric ion reducing activity by measuring absorbance at 100 uM measured after 40 mins by FRAP assay (reference value: 0.11 +/- 0.02); type: functional; summary of the method: as §2
[9] = Antioxidant activity assessed as ferric ion reducing activity by measuring absorbance at 500 uM measured after 40 mins by FRAP assay (reference value: 0.11 +/- 0.02); type: functional; summary of the method: as §2
[10] = Antioxidant activity assessed as DPPH radical scavenging activity at 10 uM incubated for 30 mins under dark condition relative to control; type: functional
Summary of the method: (§3)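 Compounds at 10–500 µM mixed with ethanolic DPPH solution. Incubated 30 min at 30 °C in the dark, then absorbance read at 517 nm. Scavenging expressed as percent relative to vehicle; Trolox 10 µM as positive control. Mean ± SEM, n = 3; one-way ANOVA with Tukey.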

[11] = Antioxidant activity assessed as DPPH radical scavenging activity at 50 uM incubated for 30 mins under dark condition relative to control; type: functional; summary of the method: as §3
[12] = Antioxidant activity assessed as DPPH radical scavenging activity at 100 uM incubated for 30 mins under dark condition relative to control; type: functional; summary of the method: as §3
[13] = Antioxidant activity assessed as DPPH radical scavenging activity at 500 uM incubated for 30 mins under dark condition relative to control; type: functional; summary of the method: as §3
[14] = Antioxidant activity assessed as ABTS radical scavenging activity at 10 uM relative to control; type: functional
Summary of the method: (§4)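 Compounds at 10–500 µM mixed with ABTS•+ solution; scavenging read as fall in absorbance at 734 nm, expressed as percent scavenging relative to vehicle. Trolox 10 µM as positive control. Mean ± SEM, n = 3; one-way ANOVA with Tukey.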

[15] = Antioxidant activity assessed as ABTS radical scavenging activity at 50 uM relative to control; type: functional; summary of the method: as §4
[16] = Ex vivo antioxidant activity in Swiss mouse assessed as inhibition of canola oil-induced lipid peroxidation in brain by measuring TBARS level at 10 mg/kg, ig measured after 30 mins (reference value: 91.91 +/- 9.38 /g); type: functional; conditions: 0.5 h
[17] = Ex vivo antioxidant activity in Swiss mouse assessed as inhibition of canola oil-induced lipid peroxidation in liver by measuring TBARS level at 10 mg/kg, ig measured after 30 mins (reference value: 271.5 +/- 43.88 /g); type: functional; conditions: 0.5 h
[18] = Ex vivo antioxidant activity in Swiss mouse assessed as inhibition of canola oil-induced lipid peroxidation in kidney by measuring TBARS level at 10 mg/kg, ig measured after 30 mins (reference value: 438.20 +/- 27.59 /g); type: functional; conditions: 0.5 h
[19] = Ex vivo antioxidant activity in Swiss mouse assessed as inhibition of canola oil-induced glutathione peroxidase activity in brain by measuring oxidation of NADPH at 10 mg/kg, ig measured after 30 mins by spectrophotometric method (reference value: 12.8 +/- 2.28 nmol/g); type: functional; conditions: 0.5 h
Summary of the method: (§5)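 Swiss mice dosed orally at 10 mg/kg (vehicle canola oil); brain S1 prepared 30 min later. SOD measured as inhibition of epinephrine autoxidation in Na2CO3 50 mM pH 10.3 at 480 nm, one unit = 50% inhibition at 26 °C. GPx measured as NADPH decay coupled to glutathione reductase with H2O2 and GSH. Mean ± SEM, 6 mice per group; Student's t-test.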

[20] = Ex vivo antioxidant activity in Swiss mouse assessed as inhibition of canola oil-induced superoxide dismutase activity in brain by measuring SOD activity at 10 mg/kg, ig measured after 30 mins by spectrophotometric method (reference value: 25.44 +/- 4.12 U/min); type: functional; conditions: 0.5 h; summary of the method: as §5
[21] = Toxicity in Swiss mouse assessed as change in plasma urea level at 10 mg/kg, ig measured after 30 mins (reference value: 90.31 +/- 0.74 mg/dl); type: organism-based; conditions: in vivo, po, 0.5 h
Summary of the method: (§6)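 Swiss mice dosed intragastrically at 10 mg/kg (control canola oil 10 mL/kg). After 30 min, blood taken by heart puncture into heparin under light isoflurane anesthesia. Plasma obtained at 200 g for 10 min, hemolyzed samples discarded. ALT, AST, urea and creatinine measured with commercial kits. 5–6 mice per group; Student's t-test.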

[22] = Toxicity in Swiss mouse assessed as change in plasma creatinine level at 10 mg/kg, ig measured after 30 mins (reference value: 1.77 +/- 0.05 mg/dl); type: organism-based; conditions: in vivo, po, 0.5 h; summary of the method: as §6
[23] = Toxicity in Swiss mouse assessed as change in plasma AST level at 10 mg/kg, ig measured after 30 mins (reference value: 148 +/- 8.08 […]); type: organism-based; conditions: in vivo, po, 0.5 h; summary of the method: as §6
[24] = Toxicity in Swiss mouse assessed as change in plasma ALT level at 10 mg/kg, ig measured after 30 mins (reference value: 110.90 +/- 12.4 IU/L); type: organism-based; conditions: in vivo, po, 0.5 h; summary of the method: as §6
[25] = Stability of compound in Na2CO3 measured after 24 hrs; type: physicochemical
[26] = Stability of compound exposed to blue LED light using DMSO as solvent measured after 24 hrs; type: physicochemical
[27] = Stability of compound exposed to blue LED light using DCM as solvent measured after 24 hrs; type: physicochemical
[28] = Stability of compound exposed to blue LED light using EtOH as solvent measured after 24 hrs; type: physicochemical
[29] = Stability of compound in TsOH measured after 24 hrs; type: physicochemical
[30] = test system: Brain; assay: Antioxidant activity in Swiss mouse brain cerebral tissue assessed as inhibition of sodium azide-induced reactive species production by measuring fluorescence unit at 50 uM by DCHF-DA dye based spectrofluorimetric method (reference value: 139 +/- 26.8 U); type: functional
[31] = test system: Brain; assay: Antioxidant activity in Swiss mouse brain cerebral tissue assessed as inhibition of sodium azide-induced reactive species production by measuring fluorescence unit at 100 uM by DCHF-DA dye based spectrofluorimetric method (reference value: 139 +/- 26.8 U); type: functional
[32] = Antioxidant activity assessed as ABTS radical scavenging activity at 100 uM relative to control; type: functional; summary of the method: as §4
[33] = Antioxidant activity assessed as ABTS radical scavenging activity at 500 uM relative to control; type: functional; summary of the method: as §4

COP(=O)(OC)[Se]c1ccccc1
Activity [1]: 80.6%
Activity [2]: 84.7%
Activity [3]: 85.9%
Activity [4]: 79.8%
Activity [5]: 71.5 U
Activity [6]: 0.11
Activity [7]: 0.12
Activity [8]: 0.12
Activity [9]: 0.16
Activity [10]: 5.53%
Activity [11]: 7.83%
Activity [12]: 4.68%
Activity [13]: 21.9%
Activity [14]: 5.02%
Activity [15]: 10.3%
Activity [16]: 87.34 g⁻¹
Activity [17]: 326 g⁻¹
Activity [18]: 676.6 g⁻¹
Activity [19]: 7.18 nmol/g
Activity [20]: 25.94 U/min
Activity [21]: 80.3 mg/dL
Activity [22]: 1.78 mg/dL
Activity [23]: 151.2 IU/L
Activity [24]: 117.4 IU/L

Cc1c(C)c2c(c(C)c1O)CCC(C)(C(=O)O)O2 (stereo not drawn) [TROLOX]
Activity [2]: 29.8%
Activity [5]: 99 U
Activity [6]: 0.39
Activity [10]: 93.5%
Activity [14]: 94.3%

CCOP(=O)(OCC)[Se]c1ccccc1
Stabilty [25]: Stable
Stabilty [26]: Stable
Stabilty [27]: Stable
Stabilty [28]: Stable
Stabilty [29]: Stable

CCCCOP(=O)(OCCCC)[Se]c1ccccc1
Activity [1]: 83.8%
Activity [2]: 79.3%
Activity [3]: 90.4%
Activity [4]: 57%
Activity [5]: 98.3 U
Activity [30]: 76.1 U
Activity [31]: 61.4 U
Activity [6]: 0.11
Activity [7]: 0.15
Activity [8]: 0.15
Activity [9]: 0.3
Activity [10]: 6.14%
Activity [11]: 18.4%
Activity [12]: 12.2%
Activity [13]: 7.38%
Activity [14]: 1.92%
Activity [15]: 8.76%
Activity [32]: 3.84%
Activity [33]: 2.34%
Activity [16]: 87.71 g⁻¹
Activity [17]: 249.4 g⁻¹
Activity [18]: 371 g⁻¹
Activity [19]: 5.5 nmol/g
Activity [20]: 23.85 U/min
Activity [21]: 105 mg/dL
Activity [22]: 1.75 mg/dL
Activity [23]: 159.3 IU/L
Activity [24]: 140 IU/L

O=P(OCc1ccccc1)(OCc1ccccc1)[Se]c1ccccc1
Activity [2]: 59.5%
Activity [5]: 61.7 U
Activity [6]: 0.16
Activity [7]: 0.23
Activity [8]: 0.4
Activity [9]: 1.02
Activity [10]: 2.19%
Activity [11]: 3.94%
Activity [12]: 3.72%
Activity [13]: 5.04%
Activity [14]: 3.85%
Activity [15]: 3.06%
Activity [32]: 1.86%
Activity [33]: 12.4%
Activity [16]: 83 g⁻¹
Activity [17]: 263.8 g⁻¹
Activity [18]: 580.5 g⁻¹
Activity [19]: 6.39 nmol/g
Activity [20]: 17.54 U/min
Activity [21]: 98.59 mg/dL
Activity [22]: 1.52 mg/dL
Activity [23]: 155.3 IU/L
Activity [24]: 138.1 IU/L

COc1ccc([Se]P(=O)(OC)OC)cc1
Activity [1]: 78.6%
Activity [2]: 87.6%
Activity [3]: 78.1%
Activity [4]: 58%
Activity [5]: 94 U
Activity [30]: 94.1 U
Activity [31]: 67.2 U
Activity [6]: 0.16
Activity [7]: 0.16
Activity [8]: 0.19
Activity [9]: 0.26
Activity [10]: 3.72%
Activity [11]: 6.95%
Activity [12]: 11.9%
Activity [13]: 19.1%
Activity [14]: 6.76%
Activity [15]: 8.6%
Activity [32]: 6.91%
Activity [33]: 19.8%
Activity [16]: 64.64 g⁻¹
Activity [17]: 280.8 g⁻¹
Activity [18]: 422.5 g⁻¹
Activity [19]: 4.98 nmol/g
Activity [20]: 13.47 U/min
Activity [21]: 74.39 mg/dL
Activity [22]: 2.36 mg/dL
Activity [23]: 151 IU/L
Activity [24]: 119.5 IU/L
